Measurements published in ChEMBL document CHEMBL1123769, “Renin inhibitors. Design of angiotensinogen transition-state analogues containing novel. (2R,3R,4R,5S)-5-amino-3,4-dihydroxy-2-isopropyl-7-methyloctanoic acid” (J Med Chem, 1987).
Where a SMILES comes first, the peptide text is derived from it. [ ]: non-standard residue; d: D form. The star is where a group is joined. 1Nal = N[C@@H](Cc1cccc2ccccc12)C(=O)O; Leu(ol) = CC(C)C[C@H](N)CO; Cbz = O=C(OCc1ccccc1)*

The compounds below were run against T1, Renin (Homo sapiens, UniProt P00797) (assay: Tested for the inhibition of human plasma renin).
T1 sequence (P00797 whole entry): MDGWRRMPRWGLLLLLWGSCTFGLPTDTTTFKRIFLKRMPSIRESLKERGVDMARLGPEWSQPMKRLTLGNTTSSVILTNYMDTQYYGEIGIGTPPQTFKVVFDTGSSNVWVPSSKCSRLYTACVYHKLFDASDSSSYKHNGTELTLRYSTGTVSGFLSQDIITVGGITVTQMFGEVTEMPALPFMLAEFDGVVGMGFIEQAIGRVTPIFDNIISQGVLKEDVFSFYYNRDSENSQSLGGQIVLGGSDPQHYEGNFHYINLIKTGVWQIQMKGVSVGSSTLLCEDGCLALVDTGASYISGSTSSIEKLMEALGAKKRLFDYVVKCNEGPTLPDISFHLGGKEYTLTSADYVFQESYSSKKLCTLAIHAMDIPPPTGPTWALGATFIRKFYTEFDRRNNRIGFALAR
Procedure, shortened: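 Lyophilized human plasma with 0.1% EDTA, incubated with phenylmethanesulfonyl fluoride, maleate buffer (pH 6.0) and inhibitor in 1% Tween 80/water vehicle, 90 min at 37 °C. Angiotensin I generated was measured by radioimmunoassay kit. Percent inhibition came from inhibitor versus control plasma renin activity. IC50 was estimated graphically from 3–4 inhibitor concentrations plotted on a semilog scale.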

Row | SMILES | IC50
1 | CC[C@H](C)[C@H](NC(=O)[C@@H](CC(=O)[C@H](CC(C)C)NC(=O)[C@H](Cc1c[nH]cn1)NC(=O)[C@H](Cc1ccccc1)NC(=O)OC(C)(C)C)C(C)C)C(=O)NCc1ccccn1 | 3.1 µM
2 | CC[C@H](C)CNC(=O)[C@H](C(C)C)[C@@H](O)[C@H](O)[C@H](CC(C)C)NC(=O)[C@H](Cc1c[nH]cn1)NC(=O)[C@H](Cc1ccccc1)NC(=O)OC(C)(C)C | 3.4 µM
3 | O=C(N[C@@H](Cc1cccc2ccccc12)C(=O)N[C@@H](Cc1c[nH]cn1)C(=O)N[C@@H](Cc1ccccc1)[C@@H](O)CO)OCc1ccccc1 | 1 µM
4 | CC(C)C[C@@H](CO)NC(=O)[C@H](Cc1c[nH]cn1)NC(=O)[C@H](Cc1cccc2ccccc12)NC(=O)OCc1ccccc1 (Cbz-[1Nal]-His-[Leu(ol)]) | 3.6 µM
5 | CC(C)(C)OC(=O)N[C@@H](Cc1ccccc1)C(=O)N[C@@H](Cc1c[nH]cn1)C(=O)N[C@@H](Cc1ccccc1)[C@@H](O)CO | 2.6 µM

Now from value to compound:

Row | IC50 | SMILES
6 | 0.22 µM | CC[C@H](C)[C@H](NC(=O)[C@@H](C[C@H](O)[C@H](CC(C)C)NC(=O)[C@H](Cc1c[nH]cn1)NC(=O)[C@H](Cc1ccccc1)NC(=O)OC(C)(C)C)C(C)C)C(=O)NCc1ccccn1
7 | 0.75 µM | CC(C)C[C@@H](C=O)NC(=O)[C@H](Cc1c[nH]cn1)NC(=O)[C@H](Cc1ccccc1)NC(=O)OCc1ccccc1 (Cbz-Phe-His-Leu-aldehyde)
8 | 0.35 µM | CC[C@H](C)[C@H](NC(=O)[C@H](C(C)C)[C@@H](O)[C@H](O)[C@H](CC(C)C)NC(=O)[C@H](Cc1c[nH]cn1)NC(=O)[C@H](Cc1ccccc1)NC(=O)OC(C)(C)C)C(=O)NCc1ccccn1
9 | 0.08 µM | CC(C)C[C@@H](C=O)NC(=O)[C@H](Cc1c[nH]cn1)NC(=O)[C@H](Cc1cccc2ccccc12)NC(=O)OCc1ccccc1 (Cbz-[1Nal]-His-Leu-aldehyde)

What follows are compounds tested against T2, Renin (Homo sapiens) (UniProt P00797) (assay: Tested for the inhibition of human plasma renin at 10e-4 M concentration).
T2 sequence (whole entry): T1 sequence (P00797 whole entry)

Row | inhibition | SMILES
10 | 22% | CC(C)C[C@@H](CO)NC(=O)[C@H](Cc1c[nH]cn1)NC(=O)[C@H](Cc1ccccc1)NC(=O)OCc1ccccc1 (HELM PEPTIDE1{[O=C(OCc1ccccc1)[*:2]].F.H.[CC(C)C[C@@H](CO)N[*:1]]}$$$$V2.0)
